# RAM inhibit = yeast RAM network inhibition; inhibition, % at 50 µM; AID 868; 190,000 compounds, 1.8% hits; S. cerevisiae dse1pr::URA3 reporter, 5-FOA growth OD615, 2 d; analog-sensitive cbk1-as2 kinase mutant strain;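 active means inhibition above a set limit, 3 SD over mean compound inhibition, cut at about 8.4% in these data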;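 further: 0% = DMSO-only wells with no growth and 100% = 10 µM 1-NA-PP1 full growth; inhibition rescues growth on 5-FOA so higher OD means more RAM inhibition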
# Cl transport mod = modulates chloride dependent transport by human KCC2; KCC2 cells, thallium flux FluoZin-2 fluorescence; B-score of Tl+ flux slope (higher = more flux/activation; lower = inhibition) at 10 µM; 190,000 compounds, 2.2% hits; AID 1456;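 active means thallium flux slope and its plate-corrected score both differing from the plate sample mean at a set confidence after two filtering rounds, in either direction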;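 further: slope of fluorescence scaled to starting intensity during 10 to 20 s after thallium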
# Target sequence (Q9H2X9 whole entry, looked up): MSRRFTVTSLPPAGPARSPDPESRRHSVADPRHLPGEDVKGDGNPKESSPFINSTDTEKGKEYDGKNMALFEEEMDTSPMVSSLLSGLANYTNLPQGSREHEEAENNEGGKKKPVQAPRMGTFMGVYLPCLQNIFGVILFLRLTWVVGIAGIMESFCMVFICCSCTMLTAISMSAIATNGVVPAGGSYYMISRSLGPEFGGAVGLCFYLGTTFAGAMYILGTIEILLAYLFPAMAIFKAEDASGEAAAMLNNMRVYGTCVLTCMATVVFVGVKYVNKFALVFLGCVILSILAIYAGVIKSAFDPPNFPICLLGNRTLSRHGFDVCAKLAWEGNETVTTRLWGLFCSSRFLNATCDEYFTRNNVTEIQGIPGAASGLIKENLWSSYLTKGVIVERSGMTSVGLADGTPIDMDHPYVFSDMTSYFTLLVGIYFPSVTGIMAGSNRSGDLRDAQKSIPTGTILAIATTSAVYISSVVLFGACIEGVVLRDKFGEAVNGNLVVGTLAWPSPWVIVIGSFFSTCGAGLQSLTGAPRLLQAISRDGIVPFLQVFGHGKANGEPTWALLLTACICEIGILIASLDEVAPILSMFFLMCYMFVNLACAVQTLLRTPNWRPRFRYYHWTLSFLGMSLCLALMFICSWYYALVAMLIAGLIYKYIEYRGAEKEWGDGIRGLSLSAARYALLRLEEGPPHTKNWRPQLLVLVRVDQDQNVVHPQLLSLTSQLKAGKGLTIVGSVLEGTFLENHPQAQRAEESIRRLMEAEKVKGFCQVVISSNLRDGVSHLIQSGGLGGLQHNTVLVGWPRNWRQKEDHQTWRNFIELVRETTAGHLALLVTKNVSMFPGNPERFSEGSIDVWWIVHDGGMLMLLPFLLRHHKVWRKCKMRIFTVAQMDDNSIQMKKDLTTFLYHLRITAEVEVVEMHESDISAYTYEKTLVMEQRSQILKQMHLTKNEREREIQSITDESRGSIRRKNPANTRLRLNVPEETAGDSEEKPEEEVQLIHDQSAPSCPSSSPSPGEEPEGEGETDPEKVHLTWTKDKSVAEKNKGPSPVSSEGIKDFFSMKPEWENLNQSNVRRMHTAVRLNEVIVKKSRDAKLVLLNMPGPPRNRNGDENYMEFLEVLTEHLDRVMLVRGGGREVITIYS
# WT yeast gro inh = growth inhibition of WT yeast, mitochondrial fusion screen. AID 1362. inhibition, % at 10 µM. 190,000 compounds, 2.1% hits. mitochondrial fusion phenotypic screen, WT strain; in the data active means inhibition above about 58%; tested in S. cerevisiae
# BB579 growth dn = reduces growth of yeast BB579 in restrictive medium; S. cerevisiae BB579 growth, OD615, 48 h; inhibition, % at 10 µM; 140,000 compounds, 0.51% hits; AID 804;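 active means inhibition above a set limit, 3 SD over the mean compound inhibition, cut at about 44% in these data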
#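 System: Saccharomyces cerevisiae DeaD strain BB579, replicative lifespan model yeast | Buffer or medium: Restrictive glucose-based CSMM-D medium | Times: 4 h preincubation and 48 h exposure at 30 °C | Detection: OD615 turbidity measurement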
# Yeast lifespan up = yeast lifespan extension; S. cerevisiae growth with nicotinamide, OD615; deaD strain in restrictive glucose medium; AID 775; inhibition of the nicotinamide effect, % at 10 µM; 130,000 compounds, 0.68% hits;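 active means inhibition above a set limit, placed 3 SD over the median of all compounds, cut at about 26% in these data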;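 further: 0% = nicotinamide-treated wells and 100% = cells grown without nicotinamide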
#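 assay system = DeaD-strain S. cerevisiae | measured by = absorbance at 615 nm | probe or stimulus = nicotinamide 1.5 mM | buffer or medium = CSMM-D glucose medium, restrictive | times = 48 h at 30 °C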
# KCC2 sec1 = confirmation of human KCC2 transport modulators | shares compounds with Cl transport mod | HEK293-KCC2, thallium flux, FluoZin2 fluorescence; hits give high values | normalised thallium flux (F/F0 slope) at 10 µM | 3,700 compounds, 15% hits;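 active means thallium flux slope above the same plate's solvent-only control mean plus 3 SD; inconclusive means the two replicate wells disagree; inactive means no significant difference from solvent-only control wells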
# KCC2 bumet counter = thallium flux persisting under bumetanide in KCC2 cells, counter-screen secondary assay | shares compounds with Cl transport mod | HEK293-KCC2 + bumetanide/ouabain, thallium flux FluoZin2; hits give high values | normalized thallium flux at 10 µM | 3,700 compounds, 49% hits;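 active means thallium entry rate above the same plate's blocked-transporter control wells by more than 3 SD; inconclusive means the two repeat wells disagree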;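 further: raw slope of fluorescence over initial fluorescence between 10 and 20 s after thallium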
# KCC2 sec2 = KCC2 (human) modulation, second secondary assay. shares compounds with Cl transport mod. HEK293-KCC2, thallium flux FluoZin2 fluorescence; actives lie on both sides; F/F0 rise rate, 10–20 s post-thallium. normalized thallium flux at 10 µM. 3,700 compounds, 23% hits. AID 1715;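 active means thallium flux slope more than 3 SD above or below the plate's solvent-only control mean, mostly below; inconclusive means the two repeat wells disagreed; inactive means no significant shift from solvent-only controls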;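 further: raw slope with 0.1% DMSO as baseline and bumetanide as block control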
# HEK counter1 = acts in parental HEK cells, KCC2 counter-screen. AID 1716. HEK293 parental cells, thallium flux FluoZin2, ouabain; baseline-ratio fluorescence slope, 10–20 s after thallium. shares compounds with Cl transport mod. thallium flux rate (normalised fluorescence) at 10 µM. 3,700 compounds, 46% hits;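 active means thallium flux rate significantly above the same plate's solvent-only control wells, beyond their mean plus 3 SD; inconclusive means the two replicate wells gave conflicting results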
# KCC2 retest ouab = confirmation of human KCC2 modulators with ouabain; raw Tl+ flux slope (below DMSO = inhibition, above = activation) at 10 µM; 3,700 compounds, 48% hits; AID 1717; shares compounds with Cl transport mod; HEK293-KCC2, thallium flux FluoZin2 fluorescence; bidirectional: low = inhibitor, high = activator;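 active means thallium flux slope beyond 3 SD from same-plate DMSO control mean in most replicates, usually higher, sometimes lower; inconclusive means repeat tests gave conflicting results; inactive means no significant difference from controls in most replicates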;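 further: slope of initial-normalized fluorescence between seconds 10 and 20 after thallium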
# HEK counter2 = counter-screen for KCC2 modulators: effect in parental HEK293 cells | shares compounds with Cl transport mod | thallium flux FluoZin-2 fluorescence slope | thallium flux slope at 10 µM | 3,700 compounds, 33% hits | AID 1718;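 active means thallium flux slope above the same plate's solvent-control mean plus 3 SD in both duplicate wells; inconclusive means duplicate wells that disagreed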;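 further: run without ouabain in cells lacking the KCC2 cotransporter; slope of fluorescence scaled to its starting value between 10 and 20 s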
# Active calls of the source: *; i = inactive; ? = inconclusive; · = no result given. Shown are actives, neighbours in structure and some others; about 5.5% of the full set was active somewhere.
SMILES,RAM inhibit,Cl transport mod,WT yeast gro inh,BB579 growth dn,Yeast lifespan up,KCC2 sec1,KCC2 bumet counter,KCC2 sec2,HEK counter1,KCC2 retest ouab,HEK counter2
COc1cc(S(=O)(=O)N(Cc2cccs2)CC2CCCO2)ccc1-n1cnnn1 (stereo not drawn),4.2,-0.588,5.7,-19.1,-4.4,·,·,·,·,·,·
Cc1cccc(NC(=S)N(Cc2ccc(Cl)cc2)Cc2ccc(C(=O)O)cc2)c1,5.3,-0.0793,-6.0,·,·,·,·,·,·,·,·
Cc1ccc(C(=O)NC(=S)Nc2ccccc2N2CCCC2)cc1[N+](=O)[O-],4.5,5.49*,34.9,-28.5,0.2,0.00758,0.0424*,0.0327,0.0176*,0.0397*,0.0116*
Cc1cccc(C)c1-n1c(SCC(=O)NCc2ccco2)nc2ccccc2c1=O,0.7,-0.596,-29.4,4.8,-16.8,·,·,·,·,·,·
S=C(Nc1ccccc1)Nc1cccc(Br)c1,0.5,1.3,22.2,·,·,·,·,·,·,·,·
COc1ccc(OC)c(C2C(C(=O)Nc3cccnc3)=C(C)NC3=C2C(=O)CCC3)c1 (stereo not drawn),1.6,·,-15.6,-12.2,-17.3,·,·,·,·,·,·
COc1ccc(-c2nc(N)n(C(=O)c3ccccc3Cl)n2)cc1,2.9,0.709,13.3,-4.3,-4.5,·,·,·,·,·,·
O=C(Nc1ccc2ccccc2c1)C(=O)C1C(=O)Nc2ccccc21 (stereo not drawn),·,25.1*,·,·,·,?,0.0225*,?,0.0176*,0.0215,0.0174*
O=C(COc1ccc(Cl)cc1Cl)NCc1ccncc1,0.4,-0.593,4.0,-16.2,-21.0,·,·,·,·,·,·
CSC1=C(C#N)C(=O)NC(c2ccc(Cl)cc2)S1 (stereo not drawn),·,-0.39,·,·,·,·,·,·,·,·,·
CCOc1ccc(/C=C2\SC(=S)NC2=O)cc1OC,6.0,9.4*,44.4,·,·,0.0129*,0.0205*,?,0.0159*,0.0227,0.012*
Cc1ccc(C(=O)Nc2ccccc2C(=O)N2CCOCC2)cc1[N+](=O)[O-],0.4,6.86*,-1.3,-27.8,7.4,0.00648,0.00398,0.0307,0.00721,0.0183,0.00955
COc1ccc(NC(=O)c2cc(S(=O)(=O)NCC3COc4ccccc4O3)ccc2F)cc1 (stereo not drawn),2.5,-2.66,18.8,-15.6,1.1,·,·,·,·,·,·
Cc1nonc1-c1csc(N)n1,2.9,0.819,4.7,·,·,·,·,·,·,·,·
CC1(C(=O)OCC(=O)c2c[nH]c3ccccc23)CC1(Cl)Cl (stereo not drawn),-1.6,-2.48*,67.2*,-44.3,-23.2,0.00525,0.00527,0.0282,0.00783,0.0161*,0.0113
CCn1c2ccccc2n2c(=O)c(=O)n(CC(=O)Nc3ccc(C(C)C)cc3)nc12,5.0,-0.0143,8.6,-29.8,-1.9,·,·,·,·,·,·
CCC(=O)NC(=S)NNC(=O)c1ccc(NC(=O)c2ccccc2)cc1,5.9,-0.948,7.1,·,·,·,·,·,·,·,·
CCC1CCC2(CC1)NC(CO)(CO)CO2 (stereo not drawn),-0.5,4.96*,-9.5,-30.4,-10.3,0.00803,0.00487,0.0278,0.00803,0.0189,0.0111*
CC1(C)CC2(CCO1)C(Nc1ccccc1)=NC(=S)N2c1ccccc1 (stereo not drawn),·,13.7*,·,·,·,0.0139*,0.034*,0.035,0.0205*,0.0291,0.0143*
N#Cc1nc(Cc2ccccc2)oc1NCc1ccccc1Cl,4.7,-2.94*,-0.9,-19.3,3.1,0.00748,0.00581,0.0301,0.0057*,0.0159*,0.00992
O=C(Nc1ccc(Cc2ccncc2)cc1)c1ccc(N2CCOCC2)c([N+](=O)[O-])c1,0.8,-5.93*,-10.6,·,·,0.0089,?,?,0.00741,0.0157*,0.0105
CCCNC(=S)Nc1ccccc1,·,0.269,·,·,·,·,·,·,·,·,·
Cc1ccc(Nc2nc3ccccc3c(=O)s2)cc1,3.0,14.2*,17.8,·,·,0.011*,0.0308*,0.0314,0.0132*,0.0338*,0.0112*
O=C1CN(c2nc(-c3cccs3)nc3sc4c(c23)CCCC4)CCN1,3.6,16.3*,33.2,·,·,0.00749,0.00976*,0.0304,0.0103*,?,0.0105
S=C(NCCc1ccccc1)NC1CCCCCC1,-0.8,-4.2*,68.2*,21.7,-7.4,0.00584*,?,0.0291,0.00645,?,0.0106
SMILES,RAM inhibit,Cl transport mod,WT yeast gro inh,BB579 growth dn,Yeast lifespan up,KCC2 sec1,KCC2 bumet counter,KCC2 sec2,HEK counter1,KCC2 retest ouab,HEK counter2
COc1ccc(/C=C/C(=O)c2ccccc2)cc1Cn1nnc2ccccc21,3.5,-0.81,23.5,-22.9,12.9,·,·,·,·,·,·
O=C(Nc1ccccc1C(=O)N/N=C/c1ccco1)c1ccc(Cl)cc1,3.5,10.8*,44.4,-27.9,-4.1,0.00747,0.0369*,0.0343,0.0145*,0.0285*,0.0153*
Cc1ccc(C(=O)NN2C(=O)/C(=C/c3cn(C)c4ccccc34)SC2=S)cc1,6.3,-3.72*,0.0,-19.8,3.4,0.00464*,0.00387,0.0255*,0.00512*,0.0253*,0.00889
O=C(O)CSc1nc2c(cnn2-c2ccccc2)c(=O)n1-c1ccc(Br)cc1,4.8,-5.57*,11.2,-49.0,8.8,0.00549,0.0045,0.0217*,?,0.0112*,0.00969
CCNC(=S)N=Nc1c(O)[nH]c2ccc(C(C)C)cc12,2.1,10.3*,16.3,-40.3,-3.2,?,0.0209*,0.0338,0.0222*,0.026*,0.0161*
Cc1ccc(Cn2nnc3c(=O)n(CC(=O)NCc4ccco4)cnc32)cc1,2.8,-2.94*,-11.4,-41.4,·,0.00728,0.00393,?,?,0.0148*,0.0103
O=C(Nc1cc(=O)[nH]c2nc(-c3ccccc3)nn12)c1ccccc1Cl,·,-3.19*,·,·,·,0.00813,0.0066,0.0304,0.00681,?,?
Cn1ccnc1C(O)(c1ccccc1)c1ccccc1,·,0.0239,·,·,·,·,·,·,·,·,·
Cc1ccccc1NC1=NC(=S)N(c2ccccc2)C12CCCCC2,-0.1,56.6*,29.4,-33.9,7.6,0.025*,0.162*,0.043*,0.0779*,0.11*,0.0223*
COCCn1c(N)c(Sc2ccc([N+](=O)[O-])cc2)c(=O)[nH]c1=O,0.0,i,3.2,·,·,·,·,·,·,·,·

# Source: PubChem
